Measurements: ChEMBL document CHEMBL1123964, “Potent, long-acting luteinizing hormone-releasing hormone antagonists containing new synthetic amino acids: N,N'-dialkyl-D-homoarginines” (J Med Chem, 1988)
Square brackets hold non-standard residues; d marks the D form. Peptide text beside a SMILES is read from it. dPhe(4-Cl) = N[C@H](Cc1ccc(Cl)cc1)C(=O)O

Tests used:
[1] = target: T1, Gonadotropin-releasing hormone receptor (Rattus norvegicus) (UniProt P30969); assay: Antiovulatory activity on diestrus II following administration as a solution in corn oil (24h earlier) in rat.; assay type: functional, organism-based
T1 sequence (whole entry): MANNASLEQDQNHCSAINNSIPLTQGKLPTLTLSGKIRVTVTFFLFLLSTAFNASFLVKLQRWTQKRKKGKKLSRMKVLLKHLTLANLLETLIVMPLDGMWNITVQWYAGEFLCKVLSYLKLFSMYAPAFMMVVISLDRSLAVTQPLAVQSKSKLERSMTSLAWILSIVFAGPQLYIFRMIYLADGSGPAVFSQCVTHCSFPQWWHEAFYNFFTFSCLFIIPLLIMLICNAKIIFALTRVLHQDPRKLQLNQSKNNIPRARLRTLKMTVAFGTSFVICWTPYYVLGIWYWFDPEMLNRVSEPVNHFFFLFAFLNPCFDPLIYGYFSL
Procedure, shortened: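 Female rats with at least two normal 4-day cycles before the test cycle were selected. They received the analogue sc in corn oil at noon on diestrus II, 24 h before the proestrus dosing time. On the morning of expected estrus the oviducts were examined under a dissecting microscope, and freshly ovulated eggs were counted. ED50 was taken from percent ovulating versus log-dose, with 10 rats per dose group and usually three or more dose groups.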

[2] = target: T1, Gonadotropin-releasing hormone receptor (Rattus norvegicus); assay: Antiovulatory activity on proestrus was measured by administering as a solution in 50% propylene glycol / 0.9% saline in rat; assay type: functional
[3] = target: T1, Gonadotropin-releasing hormone receptor (Rattus norvegicus); assay: Antiovulatory activity on proestrus following administration of solution in corn oil in rat.; assay type: functional, organism-based
Procedure, shortened: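 Rats with at least two normal 4-day cycles were used. They were injected sc with the analogue in corn oil at noon on proestrus, about 2 h before the preovulatory LH-RH surge. Oviducts were removed on the morning of expected estrus and checked microscopically for fresh eggs, which were counted. ED50 came from percent of females ovulating plotted against log-dose, with 10 animals per dose group.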

Compound	ED50 (ug injection-1) [1]	ED50 (ug injection-1) [2]	ED50 (ug injection-1) [3]
CCCNC(=NCCCC[C@@H](NC(=O)[C@H](Cc1ccc(O)cc1)NC(=O)[C@H](CO)NC(=O)[C@@H](Cc1c[nH]c2ccccc12)NC(=O)[C@@H](Cc1ccc(F)cc1)NC(=O)[C@@H](Cc1ccc2ccccc2c1)NC(C)=O)C(=O)N[C@@H](CC(C)C)C(=O)N[C@@H](CCCN=C(N)N)C(=O)N1CCC[C@H]1C(=O)NCC(N)=O)NCCC	12	2.4	4.7
CCNC(=NCCCC[C@@H](NC(=O)[C@H](Cc1ccc(O)cc1)NC(=O)[C@H](CO)NC(=O)[C@@H](Cc1c[nH]c2ccccc12)NC(=O)[C@@H](Cc1ccc(F)cc1)NC(=O)[C@@H](Cc1ccc2ccccc2c1)NC(C)=O)C(=O)N[C@@H](CC(C)C)C(=O)N[C@@H](CCCN=C(N)N)C(=O)N1CCC[C@H]1C(=O)NCC(N)=O)NCC	3.5	1.6	1.4
CC(=O)N[C@H](Cc1ccc2ccccc2c1)C(=O)N[C@H](Cc1ccc(Cl)cc1)C(=O)N[C@H](Cc1cccnc1)C(=O)N[C@@H](CO)C(=O)N[C@@H](Cc1ccc(O)cc1)C(=O)N[C@H](CCCN=C(N)N)C(=O)N[C@@H](CC(C)C)C(=O)N[C@@H](CCCN=C(N)N)C(=O)N1CCC[C@H]1C(=O)N[C@H](C)C(N)=O		0.5	0.3
CC(=O)N[C@H](Cc1ccc(Cl)cc1)C(=O)N[C@H](Cc1ccc(Cl)cc1)C(=O)N[C@H](Cc1c[nH]c2ccccc12)C(=O)N[C@@H](CO)C(=O)N[C@@H](Cc1ccc(O)cc1)C(=O)N[C@H](CCCN=C(N)N)C(=O)N[C@@H](CC(C)C)C(=O)N[C@@H](CCCN=C(N)N)C(=O)N1CCC[C@H]1C(=O)N[C@H](C)C(N)=O (Ac-[dPhe(4-Cl)][dPhe(4-Cl)][dW]SY[dR]LRP[dA]-NH2)	5	1.7	1.2
CCNC(=NCCCC[C@@H](NC(=O)[C@H](Cc1ccc(O)cc1)NC(=O)[C@H](CO)NC(=O)[C@@H](Cc1c[nH]c2ccccc12)NC(=O)[C@@H](Cc1ccc(Cl)cc1)NC(=O)[C@@H](Cc1ccc(Cl)cc1)NC(C)=O)C(=O)N[C@@H](CC(C)C)C(=O)NC(CCCN=C(N)N)C(=O)N1CCC[C@H]1C(=O)N[C@H](C)C(N)=O)NCC (some centres undefined)	3.3	1.7	1.6
CCNC(=NCCCC[C@@H](NC(=O)[C@H](Cc1ccc(O)cc1)NC(=O)[C@H](CO)NC(=O)[C@@H](Cc1c[nH]c2ccccc12)NC(=O)[C@@H](Cc1ccc(Cl)cc1)NC(=O)[C@@H](Cc1c[nH]c2ccccc12)NC(C)=O)C(=O)N[C@@H](CC(C)C)C(=O)N[C@@H](CCCN=C(N)N)C(=O)N1CCC[C@H]1C(=O)NCC(N)=O)NCC			3.4

Further lines, results first:

ED50 (ug injection-1) [1]	ED50 (ug injection-1) [2]	ED50 (ug injection-1) [3]	Compound
16	2.6	2.3	CCCNC(=NCCCC[C@@H](NC(=O)[C@H](Cc1ccc(O)cc1)NC(=O)[C@H](CO)NC(=O)[C@@H](Cc1c[nH]c2ccccc12)NC(=O)[C@@H](Cc1ccc(Cl)cc1)NC(=O)[C@@H](Cc1ccc(Cl)cc1)NC(C)=O)C(=O)N[C@@H](CC(C)C)C(=O)N[C@@H](CCCN=C(N)N)C(=O)N1CCC[C@H]1C(=O)NCC(N)=O)NCCC
16	2	2.4	CCNC(=NCCCC[C@@H](NC(=O)[C@H](Cc1ccc(O)cc1)NC(=O)[C@H](CO)NC(=O)[C@@H](Cc1c[nH]c2ccccc12)NC(=O)[C@@H](Cc1ccc(Cl)cc1)NC(=O)[C@@H](Cc1ccc(Cl)cc1)NC(C)=O)C(=O)N[C@@H](CC(C)C)C(=O)N[C@@H](CCCN=C(N)N)C(=O)N1CCC[C@H]1C(=O)NCC(N)=O)NCC
2.5	0.7	0.5	CCNC(=NCCCC[C@@H](NC(=O)[C@H](Cc1ccc(O)cc1)NC(=O)[C@H](CO)NC(=O)[C@@H](Cc1c[nH]c2ccccc12)NC(=O)[C@@H](Cc1ccc(Cl)cc1)NC(=O)[C@@H](Cc1ccc2ccccc2c1)NC(C)=O)C(=O)N[C@@H](CC(C)C)C(=O)N[C@@H](CCCN=C(N)N)C(=O)N1CCC[C@H]1C(=O)N[C@H](C)C(N)=O)NCC (stereo in doubt)
